Assay results taken from the EternaBench riboswitch data.

System: MS2 coat protein
Test: apparent Kd, MS2 coat protein; higher = weaker binding; RNA-MaP array; FMN 200 µM where present
Procedure, shortened: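 Green signal was scaled to red-channel RNA signal and control-cluster median Fmax, and the apparent Kd was taken as the median of filtered per-cluster binding-curve fits. The binding series used SNAP-549-labelled MS2 coat protein from 0.7 or 1.5 nM, doubling to 3 µM, on designs transcribed by stalled E. coli RNA polymerase on Illumina sequencing-chip clusters. Each series ran without and then with constant ligand in 100 mM Tris-HCl pH 7.5, 80 mM KCl, 4 mM MgCl2, BSA, DTT, yeast tRNA and Tween-20.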

[1] = designed as: OFF switch for flavin mononucleotide, no ligand
[2] = ligand present: flavin mononucleotide, designed as: OFF switch for flavin mononucleotide
[3] = designed as: ON switch for flavin mononucleotide, no ligand
[4] = ligand present: flavin mononucleotide, designed as: ON switch for flavin mononucleotide

| Sequence | apparent Kd [1] | apparent Kd [2] | apparent Kd [3] | apparent Kd [4] |
| --- | --- | --- | --- | --- |
| GCUAUCGAUGUAGGAUAUGCUAGGGAAACCCUGGCAGAAGGACAUGAGGAUCACCCAUGUCAAUGAGUGAAGAGAAGAGAUGGC | 43.3 nM | 127 nM |  |  |
| GCUAUGUCAGGAUAUGCUAGUGCUAGUGAAAGCUAGUGCUAGUAGAAGGGACAUGAGGAUCACCCAUGUGUAGU | 108 nM | 374 nM |  |  |
| GCUAUGUCAGGAUAUUGAUCGUGAUCGGAAAUGAUCGUGAUCGAGAAGGGACAUGAGGAUCACCCAUGUGUAGU | 166 nM | 492 nM |  |  |
| GCUCAGUAAGGAUAUUAAUGGCACUGUUAUUCAGCGCCAGCUGAGAAGGUACAUGAGGAUCACCCAUGUGGUGA | 228 nM | 135 nM |  |  |
| GCUCGAUGAGCUGACUACAUGAGGAUCACCCAUGUAGAUGGGCAGGAUAUUUACGUGCUUUAUGUAGAGAAGGGCCCAUCGAGC |  |  | 324 nM | 114 nM |
| GCUGACGAUGUAGGAUAUCAGUAUAAUAAAUACUGAGAAGGACAUGAGGAUCACCCAUGUAAAACUCCGUCAGCGAGGAAACUC | 16.6 nM | 19.4 nM |  |  |
| GCUGACGAUGUAGGAUAUCAGUAUAAUAAAUACUGAGAAGGACAUGAGGAUCACCCAUGUAAAAUCCCGUCAGCGAGGAAACUC | 17.1 nM | 23.8 nM |  |  |
| GCUGCAUAGGCAGGAUAUGCAAUAAUUCGAAUAAAAUAUAACGGAUUAACAUGAGGAUCACCCAUGUAGAAGGGCCUGUGCAGU | 5.73 nM | 5.49 nM |  |  |
| GCUGCAUAUGAGAAGGCGAUCAUGAAACAUGAUCGAGGAUAUCAUGUAAACAUGAGGAUCACCCAUGUAUGGGUAUUAAGCAGC |  |  | 282 nM | 50.5 nM |
| GCUGCAUGUGAGAAGGCGAUCAUGAAACAUGAUCGAGGAUAUCAUGUAAACAUGAGGAUCACCCAUGUAUGGGUAUUAAGCAGC |  |  |  | 59.3 nM |
| GCUGCGCGAGGAUAUGCGGUUCGCGCGGUGGCCGCUGGCGGACAUGAGGAUCACCCAUGUAGAAGGCGUGCGGG | 17 nM | 19.4 nM |  |  |
| GCUGCUAUCACAGGAUAUUACAUGGGAAAGAGUACAUGAGGAUCACCCAUGUAAAAGAUCAUAAAUAAGAAGGGUGAUAGCAGC |  |  | 150 nM | 256 nM |
| GCUGGUCGAGGAUAUGCAAUCGUGCUUCGGCACGUAAGAUCACAUGAGGAUCACCCAUGUAGAAGGCGACCAGC | 19.5 nM | 74 nM |  |  |
| GCUGUCGCAUGAGGAUAUGGUCAGCUUUGCUGACCAGAAGGCAUGUCAAUAGACAUGAGGAUCACCCAUGUAGUAAAGACAGCU |  |  | 375 nM | 33.9 nM |
| GCUGUGGCAUGAGGAUAUGCUCAGCUUUGCUGAGCAGAAGGCAUGUCAAUAGACAUGAGGAUCACCCAUGUAGUUAACACAGCA |  |  | 462 nM | 32.9 nM |
| GCUGUGGCAUGAGGAUAUGGUCAGCUUUGCUGACCAGAAGGCAUGUCAAUAGACAUGAGGAUCACCCAUGUAGUUAACACAGCA |  |  | 572 nM | 40.7 nM |
| GCUUCGGCAGGAUAUACAUGAGGAUCACCCAUGUUGAAGUUGAAGAUCUUCGGCUUCGGUAGAAGGGUUGAAGU | 38 nM | 32.1 nM |  |  |
| GCUUUAUUGGUCAGGAUAUACAUUUGUUACUCUUUGUAGAAGGGACAUGAGGAUCACCCAUGUACUUUACAUUC | 16 nM | 17.4 nM |  |  |
| GCUUUUCUAGCCAAGUGGUAGAGCGCAGAAGGCCAACAUGAGGAUCACCCAUGUAUAAAGAACAUGGAGGAUAUGCGUCACCUU |  |  | 73.7 nM | 6.5 nM |
| GGAAAACAUGAGGAUCACCCAUGUGAGGAUAUCGAUGUCCAAAAAAAAGUGCGGGACUCGAGAAGGCACUUGGU | 57.1 nM | 58.4 nM |  |  |
| GGAAAACAUGAGGAUCACCCAUGUGAGGAUAUCGAUGUCCAAAAAAAGGUGCGGGACUCGAGAAGGCACUUGGA | 55.6 nM | 47 nM |  |  |

| Sequence | apparent Kd [1] | apparent Kd [2] | apparent Kd [3] | apparent Kd [4] |
| --- | --- | --- | --- | --- |
| GGAAAACAUGAGGAUCACCCAUGUGAGGAUAUCGAUGUCCAACCCAAAGUGCGGGACUCGAGAAGGCACUUGGA | 45.7 nM | 31.5 nM |  |  |
| GGAAAGAAAAGCGAGGAUAUGCUAGGUAAUACAUGAGGAUCACCCAUGUUUUUUUUUAACAAAUUGCAGAAGGCGCAAGAAAGAAA |  |  | 24.5 nM | 17.4 nM |
| GGAAUAUUUACAGGAUAUGAUUUGUAAAUUCGAUCAGAAGGGUAGAUGUCUUACACGGUUUGUUACAUGAGGAUCACCCAUGUU |  |  | 126 nM | 42 nM |
| GGAAUCUAGUCAGGAUAUCGGGCAAUAAUUGCACGAGAAGGGACAUGAGGAUCACCCAUGUACACCUCUGGUGAGUCUCGCAGG | 16 nM | 44.3 nM |  |  |
| GGAAUCUGUGUCACUCCAUUGACAUGAGGAUCACCCAUGUCGCAGGAUAUCAGGCGCGGAGCGACUGAGAAGGGCGACUCGCGG | 86.4 nM | 50.5 nM |  |  |
| GGACAGUAAGGAUAUUGAGUCGGACAACGCCGACAGCUAGUCGAGAAGGUACAUGAGGAUCACCCAUGUCAAGU | 19.8 nM | 18 nM |  |  |
| GGACAUAAAGUCAGGAUAUUAAGGCGACCACGCGAUGAGAAGGGACAUGAGGAUCACCCAUGUGAUUCGCAUCA | 115 nM | 101 nM |  |  |
| GGACAUCCCACAGGAUAUGCUGGACUUUGUCCAGCAGAAGGGUGAAGAACAUGAGGAUCACCCAUGUGGAUGUCCAUAUUUAAU |  |  | 1440 nM | 95.4 nM |
| GGACCACAUCAGGAUAUGACUAGCCUCGGCUAGUCAGAAGGGAUGACAUGAGGAUCACCCAUGUGAUCAGGUCC | 67.9 nM | 110 nM |  |  |
| GGACGGUUAGUCAGGAUAUGCUCUACCUCGGUAGAGCAGAAGGGACAUGAGGAUCACCCAUGUGAUAACUGUUC | 27.4 nM | 34.8 nM |  |  |
| GGACGUCCCAUUAACAUGAGGAUCACCCAUGUCAAAAGACAUGAGGAUAUGGUACCUAAUUGGUACCAGAAGGCAUGGACGUCC |  |  | 1210 nM | 106 nM |
| GGACGUCUCGUUUACAUGAGGAUCACCCAUGUCGAUAGACAUGAGGAUAUGGAUCCGAAUCGGAUCCAGAAGGCAUGGACGUCC |  |  | 486 nM | 35 nM |
| GGACGUUACAUCUACAUGAGGAUCACCCAUGUCUCUUGAGAUGAGGAUAUGUAUACGAAUCGUUUAUAGAAGGCAUGAACGUCC |  |  | 144 nM | 138 nM |
| GGAGAACAUGAGGAUCACCCAUGUGGAUGGGCGCUAGGAUAUGCGAGAGGGUGGAGAGAAGCAGAAGGAGUGGAUA |  |  | 62.2 nM | 54.5 nM |
| GGAGACCUCACAGGAUAUGCUGGACUUUGUCCAGCAGAAGGGUGAAAACAUGAGGAUCACCCAUGUAUGGUCUCCAAAUUUAAU |  |  | 183 nM | 13.7 nM |
| GGAGACCUCACAGGAUAUGCUGGACUUUGUCCAGCAGAAGGGUGAAACAUGAGGAUCACCCAUGUUGGUCUCCAAAUAUUUAAU |  |  | 660 nM | 54.1 nM |
| GGAGCACACAUUAACAUGAGGAUCACCCAUGUCAAAAGACAUGAGGAUAUGGAUCCGAAAAGCAUCCAGAAGGCAUGGUGCUCC |  |  | 567 nM | 184 nM |
| GGAGCACACAUUAACAUGAGGAUCACCCAUGUCAAAAGACAUGAGGAUAUGGAUCCGAAAAGGAUCCAGAAGGCAUAGUGCUCC |  |  | 301 nM | 15.7 nM |
| GGAGCCGAUACUGAGGAUAUUCAUAUUAAAACAUGAGGAUCACCCAUGUAGGCCAGAAGGCCUUGGGAGAAGGCAGAUCGGCUCC |  |  | 417 nM | 26 nM |
| GGAGCCGGCACUGAGGAUAUUCAUAUUAAAACAUGAGGAUCACCCAUGUAGGCCAGAAGGCCUUGGGAGAAGGCAGGUCGGCCCG |  |  | 381 nM | 28.4 nM |
| GGAGCGAGCACAGGAUAUAGGCUAAAGGCUAGUCUAGAAGGGUGGGAUCAGACAUGAGGAUCACCCAUGUGUGUUUUUGCUCCA |  |  | 86.3 nM | 686 nM |
